ChEMBL document CHEMBL1125259, “Lipophilic glycosyl phosphotriester derivatives of AZT: synthesis, NMR transmembrane transport study, and antiviral activity” (1991)

How the values were obtained:
CCRF-CEM [1] = assay: Concentration that reduced by 50% the HIV induced CPE (cytopathic effect) on day 22.; type: functional; conditions: Homo sapiens, 528 h, read-out: ED50 (the source's name)
In short: (§1)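 CEM-C113 cells (1×10^5 cells/mL) were infected with HIV-1 LAV-Bru or mock-infected, with compound dilutions in triplicate, for at least 7 days. Medium with or without drug was renewed every 3–4 days for longer runs. MTT absorbance was read at 540 nm. CD50 = 50% reduction of mock-infected absorbance; ED50 = dose giving 50% protection from CPE. Values are averages of at least two experiments.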

CCRF-CEM [2] = assay: Concentration required to reduce the viability of uninfected cells (CEM-CL13) by 50% on day 22.; type: functional; conditions: Homo sapiens, 528 h, read-out: CD50 (the source's name); in short: as §1
[3] = molecular target: Human immunodeficiency virus type 1 reverse transcriptase (Human immunodeficiency virus 1) (UniProt Q72547); assay: Compound ability to inhibit the production of HIV reverse transcriptase (RT) in culture supernatant of monocytic U937 on at 7 days at a concentration 0.2 uM; type: functional
In short: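 HIV-1 LAV-Bru-infected U937 cultures run in complete RPMI 1640 (5% FCS, polybrene 2 µg/mL) at 37 °C with compound in triplicate. Culture supernatant (50 µL) sampled from day 7 for RT microassay: poly(rA)-oligo(dT), (methyl-3H)dTTP, Mg2+, pH 7.8, 1 h at 37 °C, TCA precipitation onto filters. Read as cpm/50 µL; % inhibition = 100 − 100 × treated/virus-control cpm.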

[4] = molecular target: Human immunodeficiency virus type 1 reverse transcriptase (Human immunodeficiency virus 1) (UniProt Q72547); assay: Compound ability to inhibit the production of HIV reverse transcriptase (RT) in preinfected PBL (peripheral blood lymphocytes) at 10 days at a concentration 5 uM; type: functional
In short: (§2)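 PBL were infected with HIV-1 for 1 h at 37 °C, washed twice, and resuspended in complete medium with 10% interleukin-2 and anti-human α-interferon (1000 units/mL). Cells were plated at 1×10^6 cells/well with or without compound. At each time point, 50 µL supernatant was taken for RT assay ([³H]dTTP incorporation, cpm).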

[5] = molecular target: Human immunodeficiency virus type 1 reverse transcriptase (Human immunodeficiency virus 1) (UniProt Q72547); assay: Compound ability to inhibit the production of HIV reverse transcriptase (RT) in preinfected PBL (peripheral blood lymphocytes) at 14 days at a concentration 1 uM; type: functional; in short: as §2
[6] = molecular target: Human immunodeficiency virus type 1 reverse transcriptase (Human immunodeficiency virus 1) (UniProt Q72547); assay: Compound ability to inhibit the production of HIV reverse transcriptase (RT) in preinfected PBL (peripheral blood lymphocytes) at 21 days at a concentration 1 uM; type: functional; in short: as §2
[7] = molecular target: Human immunodeficiency virus type 1 reverse transcriptase (Human immunodeficiency virus 1) (UniProt Q72547); assay: Compound ability to inhibit the production of HIV reverse transcriptase (RT) in preinfected PBL (peripheral blood lymphocytes) at 7 days at a concentration 1 uM; type: functional; in short: as §2
[8] = molecular target: Human immunodeficiency virus type 1 reverse transcriptase (Human immunodeficiency virus 1) (UniProt Q72547); assay: Compound ability to inhibit the production of HIV reverse transcriptase (RT) in culture supernatant of CEM-CL13 on at 26 days at a concentration 1 uM; type: functional
In short: (§3)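 CEM-C113 cells in RPMI 1640 with 5% heat-inactivated FCS and polybrene (2 µg/mL) were plated at 1×10^5 cells/mL with compound in PBS, in triplicate, and infected with HIV-1 LAV-Bru. From day 7, every 3–4 days, fresh medium with or without drug was added and 50 µL supernatant was taken for RT microassay. The RT microassay used poly(rA)-oligo(dT) and (methyl-³H)dTTP for 1 h at 37 °C, with TCA precipitation, read as cpm/50 µL.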

[9] = molecular target: Human immunodeficiency virus type 1 reverse transcriptase (Human immunodeficiency virus 1) (UniProt Q72547); assay: Compounds were evaluated for anti-RT activity at 7 days of culture; type: functional
In short: (§4)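 HIV-1 (12 500 CCID50) was preincubated with compound at 25 µM final for 60 min at 37 °C, pelleted by ultracentrifugation and resuspended. RT was measured at once with poly(rA)-oligo(dT) and ³H-dTTP (1 h, 37 °C, cpm). Treated virus was then put on CEM-C113 cells for 60 min and replaced with compound-free medium. Supernatant RT was read at days 7 and 9.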

[10] = molecular target: Human immunodeficiency virus type 1 reverse transcriptase (Human immunodeficiency virus 1) (UniProt Q72547); assay: Percent inhibition evaluated for anti-RT activity at 0 days of culture; type: functional; parameters: concentration or dose not given beside the values; conditions: concentration not given here; in short: as §4
[11] = molecular target: Human immunodeficiency virus type 1 reverse transcriptase (Human immunodeficiency virus 1) (UniProt Q72547); assay: Percent inhibition evaluated for anti-RT activity at 7 days of culture; type: functional; parameters: concentration or dose not given beside the values; conditions: concentration not given here; in short: as §4
[12] = molecular target: Human immunodeficiency virus type 1 reverse transcriptase (Human immunodeficiency virus 1) (UniProt Q72547); assay: Percent inhibition evaluated for anti-RT activity at 9 days of culture; type: functional; parameters: concentration or dose not given beside the values; conditions: concentration not given here; in short: as §4
[13] = molecular target: Human immunodeficiency virus type 1 reverse transcriptase (Human immunodeficiency virus 1) (UniProt Q72547); assay: Percent inhibition measured as the production of HIV reverse transcriptase (RT) in culture supernatant of monocytic U937 on at 11 days at a concentration 0.2 uM; type: functional
In short: (§5)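 HIV-1-infected monocytic U937 cultures were kept up to 14 days with compound. Supernatant RT activity was measured as for CEM-C113, as [³H] cpm/50 µL. % inhibition = 100 − 100 × (cpm of treated samples / cpm of control virus).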

[14] = molecular target: Human immunodeficiency virus type 1 reverse transcriptase (Human immunodeficiency virus 1) (UniProt Q72547); assay: Percent inhibition measured as the production of HIV reverse transcriptase (RT) in culture supernatant of monocytic U937 on at 14 days at a concentration 1 uM; type: functional
In short: (§6)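 U937 cells in RPMI 1640 with 5% heat-inactivated FCS, penicillin, streptomycin and polybrene (2 μg/mL), 37 °C, 5% CO2. Infected with HIV-1 LAV-Bru; compounds diluted in PBS. 50 μL supernatant aliquots were assayed for RT: 1 h, 37 °C, pH 7.8, Mg2+, poly(rA)-oligo(dT), [3H]dTTP, TCA-pyrophosphate stop, filter counting. % inhibition = 100 − 100 × (treated cpm / virus-control cpm).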

[15] = molecular target: Human immunodeficiency virus type 1 reverse transcriptase (Human immunodeficiency virus 1) (UniProt Q72547); assay: Compounds were evaluated for anti-RT activity by MTT dose and %protection was reported at 7 days of culture; type: functional
In short: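 HIV-1 was preincubated with compound at 25 µM for 60 min at 37 °C, pelleted, and added to CEM-C113 cells (1×10^5 cells/mL) for 60 min at 37 °C. Medium was then replaced without compound. At days 7 and 9, viability was read by MTT assay on 100 µL of cell suspension.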

[16] = molecular target: Human immunodeficiency virus type 1 reverse transcriptase (Human immunodeficiency virus 1) (UniProt Q72547); assay: Compound ability to inhibit the production of HIV reverse transcriptase (RT) in culture supernatant of monocytic U937 on at 7 days at a concentration 5 uM; type: functional; in short: as §5
[17] = molecular target: Human immunodeficiency virus type 1 reverse transcriptase (Human immunodeficiency virus 1) (UniProt Q72547); assay: Compound ability to inhibit the production of HIV reverse transcriptase (RT) in culture supernatant of monocytic U937 on at 11 days at a concentration 5 uM; type: functional; in short: as §5
[18] = molecular target: Human immunodeficiency virus type 1 reverse transcriptase (Human immunodeficiency virus 1) (UniProt Q72547); assay: Compound ability to inhibit the production of HIV reverse transcriptase (RT) in culture supernatant of CEM-CL13 on at 15 days at a concentration 5 uM; type: functional; in short: as §3
[19] = molecular target: Human immunodeficiency virus type 1 reverse transcriptase (Human immunodeficiency virus 1) (UniProt Q72547); assay: Compound ability to inhibit the production of HIV reverse transcriptase (RT) in culture supernatant of CEM-CL13 on at 22 days at a concentration 5 uM; type: functional; in short: as §3
[20] = molecular target: Human immunodeficiency virus type 1 reverse transcriptase (Human immunodeficiency virus 1) (UniProt Q72547); assay: Compound ability to inhibit the production of HIV reverse transcriptase (RT) in culture supernatant of CEM-CL13 on at 26 days at a concentration 5 uM; type: functional; in short: as §3
[21] = molecular target: Human immunodeficiency virus type 1 reverse transcriptase (Human immunodeficiency virus 1) (UniProt Q72547); assay: Percent inhibition measured as the production of HIV reverse transcriptase (RT) in culture supernatant of monocytic U937 on at 14 days at a concentration 5 uM; type: functional; in short: as §6
[22] = molecular target: Human immunodeficiency virus type 1 reverse transcriptase (Human immunodeficiency virus 1) (UniProt Q72547); conditions: at 25 µM
[23] = molecular target: Human immunodeficiency virus type 1 reverse transcriptase (Human immunodeficiency virus 1) (UniProt Q72547); conditions: at 25 µM; remark: listed apart in the source

SMILES	EC50 (CCRF-CEM [1]) [µM]	CC50 (CCRF-CEM [2]) [µM]	Activity (c.p.m. 50ul-1) [3]	Activity (c.p.m. 50ul-1) [4]	Activity (c.p.m. 50ul-1) [5]	Activity (c.p.m. 50ul-1) [6]	Activity (c.p.m. 50ul-1) [7]	Activity (c.p.m. 50ul-1) [8]	Activity (c.p.m. 50ul-1) [9]	inhibition [10] [%]	inhibition [11] [%]	inhibition [12] [%]	inhibition [13] [%]	inhibition [14] [%]	Protection [15] [%]	Activity (c.p.m. 50ul-1) [16]	Activity (c.p.m. 50ul-1) [17]	Activity (c.p.m. 50ul-1) [18]	Activity (c.p.m. 50ul-1) [19]	Activity (c.p.m. 50ul-1) [20]	other results
CCCCCCCCCCCCCCCCOP(=O)(OC[C@H]1OC(O)[C@H](O)[C@@H](O)[C@@H]1O)OC[C@H]1OC(n2cc(C)c(=O)[nH]c2=O)C[C@@H]1N=[N+]=[N-] (stereo not given in full)	0.8	3.2	237000	36400	144000	71100	3490	72000	8000	9	87	58	0	79	81						
Cc1cn([C@H]2C[C@H](N=[N+]=[N-])[C@@H](COP(=O)(O)OC[C@H]3OC(O)[C@@H](O)[C@@H](O)[C@@H]3O)O2)c(=O)[nH]c1=O (stereo not given in full)	0.6	24		936	46100	33100	943		24000	0	62	0		0	38	133000	193000	1300	12000	103000	inhibition [21]: 0%; inhibition [22]: 2%; inhibition [23]: 86%
CCCCCCCCCCCCCCCCOP(=O)(OC[C@H]1OC(O)[C@@H](O)[C@@H](O)[C@@H]1O)OC[C@H]1OC(n2cc(C)c(=O)[nH]c2=O)C[C@@H]1N=[N+]=[N-] (stereo not given in full)	0.4	2.5	251000	28000	114000		9320	20000	18000	30	71	68	0	0	68						
Cc1cn([C@H]2C[C@H](N=[N+]=[N-])[C@@H](COP(=O)(O)OCCO[C@H]3O[C@H](CO)[C@@H](O)[C@H](O)[C@@H]3O)O2)c(=O)[nH]c1=O	0.6	28		1100	39700	21300	923		47000	0	25	0		0	20	200000	192000	852	5500	42000	inhibition [21]: 0%; inhibition [22]: 20%; inhibition [23]: 77%
CCCCCCCCCCCCCCCCOP(=O)(OCCO[C@H]1O[C@H](CO)[C@@H](O)[C@H](O)[C@@H]1O)OCC1OC(n2cc(C)c(=O)[nH]c2=O)CC1N=[N+]=[N-] (stereo not given in full)	1.3	3.4	343000				30200	64000	81000	26	0	0	9	0	21						
Cc1cn([C@H]2C[C@H](N=[N+]=[N-])[C@@H](COP(=O)(O)OC[C@H]3OC(O)[C@H](O)[C@@H](O)[C@@H]3O)O2)c(=O)[nH]c1=O (stereo not given in full)	0.9	35		798	408	16100	1010		19000	0	70	10		9		142000	211000	400	1500	6000	inhibition [21]: 0%; inhibition [22]: 0%; inhibition [23]: 73%
